Results on three molecules are retold here after ChEMBL document CHEMBL2331117 (J Med Chem, 2013).

In data set [1] the target is Phosphatidylinositol 4,5-bisphosphate 3-kinase catalytic subunit alpha isoform (Homo sapiens, UniProt P42336). The experiment in a line: Inhibition of PI3Kalpha (unknown origin) using PIP2 as substrate after 2 hrs by luminescence assay.
Data set [2] in a line: Apparent permeability across MDCK cells. To be noted: dog. The format is ADME, cell-based, Canis lupus familiaris.
A further data set is filed under the species Homo sapiens. The experiment in a line: Selectivity ratio of IC50 for PI3Kalpha (unknown origin) to IC50 for mTOR (unknown origin).
A short description of data set [3]: Kinetic solubility of the compound. It is filed as physicochemical. The following applies: read-out: Kinetic_solubility.
The nature of data set [4]: Inhibition of mTORC1 (unknown origin)-mediated 4EBP1 phosphorylation after 120 mins by ELISA. Also noted: species or system Homo sapiens. Background: An ELISA detects its analyte on a solid surface through an enzyme-linked reagent.
The target in a further data set is Cytochrome P450 3A4 (Homo sapiens, UniProt P08684). The experiment in a line: Inhibition of CYP3A4 (unknown origin). It is filed as ADME.
Cytochrome P450 3A4, sequence (P08684 whole entry): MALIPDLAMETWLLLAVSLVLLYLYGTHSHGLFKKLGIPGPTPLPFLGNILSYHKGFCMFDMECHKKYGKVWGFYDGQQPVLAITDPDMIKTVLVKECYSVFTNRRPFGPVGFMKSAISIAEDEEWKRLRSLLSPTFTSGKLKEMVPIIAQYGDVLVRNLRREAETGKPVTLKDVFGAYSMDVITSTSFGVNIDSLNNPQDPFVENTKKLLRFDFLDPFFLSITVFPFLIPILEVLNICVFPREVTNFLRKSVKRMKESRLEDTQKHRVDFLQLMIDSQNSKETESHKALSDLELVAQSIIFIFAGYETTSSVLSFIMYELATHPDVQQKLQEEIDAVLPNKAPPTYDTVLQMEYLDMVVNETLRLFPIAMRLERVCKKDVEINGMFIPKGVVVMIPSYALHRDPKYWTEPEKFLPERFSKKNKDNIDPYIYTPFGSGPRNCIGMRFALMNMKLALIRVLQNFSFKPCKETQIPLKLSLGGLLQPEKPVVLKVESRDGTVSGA
The nature of data set [5]: Inhibition of mTORC1-mediated phosphorylation of S6 at serine 240/244 in human PC3 cells after 3 hrs by ELISA. The format is cell-based. To be noted: PC-3, 3 h.
Data set [6] can be described thus: Metabolic stability in mouse liver microsomes after 30 mins. It is filed as ADME, Microsome. To be noted: read-out: Stability.
For the next data set, the target named is Cytochrome P450 2D6 (Homo sapiens, UniProt P10635). Kind of data set: Inhibition of CYP2D6 (unknown origin). The format is ADME.
Cytochrome P450 2D6, sequence (P10635 whole entry): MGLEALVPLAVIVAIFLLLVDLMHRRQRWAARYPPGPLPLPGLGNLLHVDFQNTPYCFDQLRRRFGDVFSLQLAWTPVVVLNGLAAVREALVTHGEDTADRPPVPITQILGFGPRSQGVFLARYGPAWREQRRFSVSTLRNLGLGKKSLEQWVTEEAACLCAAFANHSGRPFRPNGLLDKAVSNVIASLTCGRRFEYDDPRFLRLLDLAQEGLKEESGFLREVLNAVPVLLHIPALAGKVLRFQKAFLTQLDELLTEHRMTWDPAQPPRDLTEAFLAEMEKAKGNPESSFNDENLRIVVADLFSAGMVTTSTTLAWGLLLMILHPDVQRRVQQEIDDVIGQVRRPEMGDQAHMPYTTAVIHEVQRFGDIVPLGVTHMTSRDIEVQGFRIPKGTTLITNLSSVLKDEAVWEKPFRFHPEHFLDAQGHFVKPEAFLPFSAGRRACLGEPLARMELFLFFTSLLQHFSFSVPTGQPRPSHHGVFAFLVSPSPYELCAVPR
The target of the next data set is T1, Cytochrome P450 2C8 (Homo sapiens, UniProt P10632).
T1 sequence (P10632 whole entry): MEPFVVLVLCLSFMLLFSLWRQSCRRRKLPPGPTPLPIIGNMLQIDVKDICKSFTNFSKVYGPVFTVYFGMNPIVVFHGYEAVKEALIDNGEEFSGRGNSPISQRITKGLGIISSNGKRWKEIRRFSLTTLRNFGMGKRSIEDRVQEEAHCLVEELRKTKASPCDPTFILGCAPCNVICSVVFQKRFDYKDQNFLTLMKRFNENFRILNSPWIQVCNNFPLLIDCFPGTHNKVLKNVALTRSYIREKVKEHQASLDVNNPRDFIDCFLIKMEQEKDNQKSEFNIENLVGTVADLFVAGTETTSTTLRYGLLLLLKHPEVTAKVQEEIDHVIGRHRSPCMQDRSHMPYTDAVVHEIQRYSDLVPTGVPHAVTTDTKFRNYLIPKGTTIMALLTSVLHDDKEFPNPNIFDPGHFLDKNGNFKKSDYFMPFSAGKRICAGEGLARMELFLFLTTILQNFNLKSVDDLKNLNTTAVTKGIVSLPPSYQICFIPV
The experiment in a line: Inhibition of CYP2C8 (unknown origin). It is filed as ADME.

Data set [7] in a line: Plasma concentration in mouse at 100 mg/kg, po after 4 hrs. Further details: dose 100 mg/kg, route oral. The format is ADME, organism-based.
Data set [8] is described as follows: Plasma concentration in mouse at 100 mg/kg, po after 1 hr. The format is ADME, organism-based. Also noted: dose 100 mg/kg, route oral.
The target in a further data set is Cytochrome P450 2C9 (Homo sapiens, UniProt P11712). Kind of data set: Inhibition of CYP2C9 (unknown origin). The format is ADME.
Cytochrome P450 2C9, sequence (P11712 whole entry): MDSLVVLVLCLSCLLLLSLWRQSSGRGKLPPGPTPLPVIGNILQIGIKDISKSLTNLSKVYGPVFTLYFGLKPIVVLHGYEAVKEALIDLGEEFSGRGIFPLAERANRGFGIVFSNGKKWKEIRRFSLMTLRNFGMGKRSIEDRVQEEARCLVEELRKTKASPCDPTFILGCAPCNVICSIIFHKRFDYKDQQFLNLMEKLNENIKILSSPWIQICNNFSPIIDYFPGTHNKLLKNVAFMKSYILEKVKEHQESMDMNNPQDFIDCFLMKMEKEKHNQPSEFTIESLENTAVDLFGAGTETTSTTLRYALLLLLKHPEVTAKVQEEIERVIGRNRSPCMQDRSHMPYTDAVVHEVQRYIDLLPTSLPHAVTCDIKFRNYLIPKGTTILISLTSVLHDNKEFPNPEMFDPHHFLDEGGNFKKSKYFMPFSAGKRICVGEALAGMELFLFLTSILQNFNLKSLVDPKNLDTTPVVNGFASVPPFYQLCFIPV
Data set [9] is described as follows: Inhibition of mTORC2-mediated phosphorylation of AKT at serine 473 in human PC3 cells after 2 hrs and 50 mins by ELISA. It is filed as cell-based. The following applies: PC-3. The essentials: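 Compound in 0.3% DMSO was added for 2 h 50 min, followed by 10 min stimulation with 20 ng/mL EGF. After formaldehyde fixation, pAKT (S473) and total AKT were detected by chemiluminescent cell ELISA. IC50 came from pAKT normalized to total AKT, relative to DMSO control. Mean, n ≥ 2.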

The structures appear in SMILES notation. ≈ marks a conversion by molar mass, not a printed value. Some results are limits rather than exact numbers.

Phosphatidylinositol 4,5-bisphosphate 3-kinase catalytic subunit alpha isoform, sequence (P42336 whole entry, canonical isoform): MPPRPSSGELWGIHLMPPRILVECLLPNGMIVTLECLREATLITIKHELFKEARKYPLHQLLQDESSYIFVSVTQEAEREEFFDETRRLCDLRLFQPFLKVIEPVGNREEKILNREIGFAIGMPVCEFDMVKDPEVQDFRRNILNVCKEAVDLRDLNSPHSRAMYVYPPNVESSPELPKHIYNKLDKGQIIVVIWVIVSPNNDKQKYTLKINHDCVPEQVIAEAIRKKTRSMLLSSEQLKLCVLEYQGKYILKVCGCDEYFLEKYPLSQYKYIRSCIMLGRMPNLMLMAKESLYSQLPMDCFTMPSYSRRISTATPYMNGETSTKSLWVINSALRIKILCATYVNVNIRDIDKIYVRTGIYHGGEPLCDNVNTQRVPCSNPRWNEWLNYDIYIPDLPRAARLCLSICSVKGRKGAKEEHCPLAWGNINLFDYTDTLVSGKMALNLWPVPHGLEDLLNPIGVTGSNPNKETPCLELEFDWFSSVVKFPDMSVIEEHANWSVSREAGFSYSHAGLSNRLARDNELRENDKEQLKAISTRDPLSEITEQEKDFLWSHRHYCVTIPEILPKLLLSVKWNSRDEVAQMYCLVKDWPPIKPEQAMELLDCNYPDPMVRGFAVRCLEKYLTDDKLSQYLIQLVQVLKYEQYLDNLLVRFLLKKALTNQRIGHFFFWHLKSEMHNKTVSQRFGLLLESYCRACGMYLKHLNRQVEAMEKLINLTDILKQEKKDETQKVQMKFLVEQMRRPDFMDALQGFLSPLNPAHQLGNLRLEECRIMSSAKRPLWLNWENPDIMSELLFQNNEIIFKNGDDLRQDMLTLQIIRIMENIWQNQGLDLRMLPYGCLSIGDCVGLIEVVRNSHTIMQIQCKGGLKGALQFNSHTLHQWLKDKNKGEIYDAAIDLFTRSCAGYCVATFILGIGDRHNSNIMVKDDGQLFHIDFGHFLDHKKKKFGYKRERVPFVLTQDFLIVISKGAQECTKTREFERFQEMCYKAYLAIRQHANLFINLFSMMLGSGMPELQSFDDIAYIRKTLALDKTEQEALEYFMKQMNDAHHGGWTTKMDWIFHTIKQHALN

In the case of `O=C(c1ccc(C(=O)C(F)(F)F)cc1)N1CCOc2ccc(-c3cnc4ccccc4c3)cc2C1`, the IC50 – broadly, the concentration needed to halve the response being measured – in [1] stood at 398 nM; in [4] it was 95 nM. The Papp (usually a coefficient for how fast a substance crosses the barrier) in data set [2] is 1.69 ×10⁻⁶ cm/s. Besides, the Ratio IC50 in the data set listed under Homo sapiens stood at 4. The solubility kinetic in data set [3] is 40.1 µM (≈ 19.1 µg/mL).

`O=C(c1ccc(C(=O)C(F)(F)F)cc1)N1CCOc2ccc(-c3ccc4nc[nH]c4c3)cc2C1`: the INH at Cytochrome P450 3A4 amounted to 2.3 µM; at Cytochrome P450 2D6 it was 4 µM; on Cytochrome P450 2C8, 6.2 µM; on Cytochrome P450 2C9 it was 0.8 µM. The IC50 amounted to 151 nM in data set [5], 89 nM in [1] and 2.3 nM in [4]. Besides, in data set [6], the remaining at 0.5 h stood at 49%. The Papp in [2] was 0.98 ×10⁻⁶ cm/s. The same molecule returned a concentration at 4 h in data set [7] of 400 nM. Further, the solubility kinetic in data set [3] is below 1 µM. The molecule further showed a concentration at 1 h in data set [8] of 1500 nM.

With `CS(=O)(=O)c1ccc(C(=O)N2CCOc3ccc(-c4ccc5nc[nH]c5c4)cc3C2)cc1`, the INH at Cytochrome P450 3A4 is 3.8 µM; at Cytochrome P450 2D6, 8.1 µM; at Cytochrome P450 2C8 it was above 20 µM; on Cytochrome P450 2C9, 3 µM. The IC50 in data set [5] is 342 nM; in data set [1], 670 nM; in data set [4], 4.4 nM; in data set [9] it was 805 nM. Further, the remaining at 0.5 h in [6] worked out at 82%. In data set [7], the concentration at 4 h came out at 1000 nM. Moreover, the concentration at 1 h in [8] was 7800 nM.
